From ChEMBL document CHEMBL4359823, “Switching on the activity of 1,5-diaryl-pyrrole derivatives against drug-resistant ESKAPE bacteria: Structure-activity relationships and mode of action studies” (Eur J Med Chem, 2019)
Converted amounts (≈) assume the structure as drawn.

Legend:
Assay type in all cases: functional
[1] = system: Staphylococcus aureus; assay: Antibacterial activity against methicillin-resistant Staphylococcus aureus EMRSA15 measured after overnight incubation by microbroth dilution method
Method in brief: (§1)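 Microbroth dilution: DMSO stocks diluted in water, 2-fold series. Overnight TSB cultures back-diluted to OD 0.01 and mixed 1:1 with compound. Incubated overnight at 37 °C; MIC taken as lowest concentration without visible growth (<0.1 OD600). Run in duplicate; matching DMSO levels checked for effect on growth.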

[2] = system: Staphylococcus aureus; assay: Antibacterial activity against methicillin-sensitive Staphylococcus aureus ATCC 9144 measured after overnight incubation by microbroth dilution method; method in brief: as §1
[3] = system: Staphylococcus aureus; assay: Antibacterial activity against methicillin-resistant Staphylococcus aureus MRSA252 measured after overnight incubation by microbroth dilution method; method in brief: as §1
[4] = system: Enterococcus faecalis; assay: Antibacterial activity against vancomycin resistant Enterococcus faecalis NCTC12204 measured after overnight incubation by microbroth dilution method; method in brief: as §1
[5] = system: Enterococcus faecalis; assay: Antibacterial activity against vancomycin sensitive Enterococcus faecalis NCTC775 measured after overnight incubation by microbroth dilution method; method in brief: as §1
[6] = system: Enterococcus faecalis; assay: Antibacterial activity against vancomycin resistant Enterococcus faecalis NCTC12201 measured after overnight incubation by microbroth dilution method; method in brief: as §1

| Compound | MIC [1] [µg/mL] | MIC [2] [µg/mL] | MIC [3] [µg/mL] | MIC [4] [µg/mL] | MIC [5] [µg/mL] | MIC [6] [µg/mL] |
| --- | --- | --- | --- | --- | --- | --- |
| Cc1cc(CN2CCN(C3C4CC5CC(C4)CC3C5)CC2)c(C)n1-c1ccccc1F (centres undefined) | 32 (≈ 75.9 µM) | 32 (≈ 75.9 µM) | 32 (≈ 75.9 µM) | 32 (≈ 75.9 µM) | 32 (≈ 75.9 µM) | 32 (≈ 75.9 µM) |
| Cc1cc(CNC2C3CC4CC(C3)CC2C4)c(C)n1-c1ccc(Cl)cc1 (centres undefined) | > 128 | 128 (≈ 347 µM) | 128 (≈ 347 µM) | 64 (≈ 173 µM) | 128 (≈ 347 µM) | 128 (≈ 347 µM) |
| Cc1cc(CN2CCN(C3CCCCC3)CC2)c(C)n1-c1ccc(Cl)cc1 | > 128 | 128 (≈ 332 µM) | > 128 | 128 (≈ 332 µM) | 128 (≈ 332 µM) | 128 (≈ 332 µM) |
| Cc1cc(CN2CCN(C3C4CC5CC(C4)CC3C5)CC2)c(C)n1-c1ccc(Cl)cc1 (centres undefined) | 32 (≈ 73 µM) | 16 (≈ 36.5 µM) | 32 (≈ 73 µM) | 16 (≈ 36.5 µM) | 16 (≈ 36.5 µM) | 16 (≈ 36.5 µM) |
